Series [1] can be described thus: Cytotoxicity against MDCK cells assessed as cell viability by colorimetric formazan-based MTS assay. The following applies: dog, MDCK cells. Also noted: species or system Canis lupus familiaris. Summed up:
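Cytotoxicity on MDCK cells; 50% cytotoxic concentration from cell viability measured by colorimetric formazan-based MTS assay.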
On the technique in general: Formazan colour is commonly taken as a measure of viable cells.

Series [2] is described as follows: Cytotoxicity against MDCK cells assessed as minimum compound concentration required to causes microscopically detectable alteration of normal cell morphology. Format: cell-based, Canis lupus familiaris. Particulars: dog. The gist of the method:
(§1)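 Confluent, non-proliferating cell cultures were exposed to the compounds. The endpoint was the minimum concentration producing a microscopically detectable alteration of normal cell morphology.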

Series [3] can be described thus: Cytotoxicity against african green monkey Vero cells assessed as minimum compound concentration required to causes microscopically detectable alteration of normal cell morphology. Format: cell-based. Particulars: chlorocebus sabaeus. The gist of the method:
as §1

The test system of series [4] is Human respirovirus 3. Briefly: Antiviral activity against Parainfluenza-3 virus infected in african green monkey Vero cells assessed as inhibition of virus-induced cytopathogenicity after 4 days. The following applies: Human respirovirus 3, Vero, 96 h. Format: functional, organism-based. The gist of the method: (§2)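 Confluent HEL, Vero or HeLa monolayers were inoculated with 100 CCID50 of virus in the presence of varying concentrations of compound. Cytopathicity was scored when it reached completion in untreated, virus-infected control cultures.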

Series [5] concerns Sindbis virus. In words: Antiviral activity against Sindbis virus infected in african green monkey Vero cells assessed as inhibition of virus-induced cytopathogenicity after 4 days. The class given is functional, organism-based. Particulars: 96 h. Summed up:
as §2
(Protection from cytopathic effect is a common read-out in antiviral testing.)

Series [6] in a line: Cytotoxicity against human HeLa cells assessed as minimum compound concentration required to causes microscopically detectable alteration of normal cell morphology. The class given is cell-based. Summed up:
as §1

The subject of series [7] is Vesicular stomatitis virus. Briefly: Antiviral activity against Vesicular stomatitis virus infected in HeLa cells assessed as inhibition of virus-induced cytopathogenicity after 4 days. The class given is functional, organism-based. The following applies: 96 h. The gist of the method: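 Confluent HEL or HeLa monolayers infected with 100 CCID50 of virus in the presence of varying compound concentrations.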

The test system of series [8] is Coxsackievirus B4. Briefly: Antiviral activity against Coxsackie virus B4 infected in human HeLa cells assessed as inhibition of virus-induced cytopathogenicity after 4 days. Format: functional, organism-based. Particulars: Enterovirus B, 96 h. Summed up: as §2
Series [9] has as its system Respiratory syncytial virus. Briefly: Antiviral activity against Respiratory syncytial virus infected in human HeLa cells assessed as inhibition of virus-induced cytopathogenicity after 4 days. The class given is functional, organism-based. The following applies: 96 h. The gist of the method: as §2
For series [10], the system named is Influenza B virus. In words: Antiviral activity against Influenza B virus infected in MDCK cells assessed as reduction visual scoring of virus-induced cytopathogenicity after 4 days. Format: functional, organism-based. The following applies: 96 h. The gist of the method:
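MDCK monolayers infected with 100 CCID50 of influenza A (H1N1 or H3N2) or influenza B, with varying compound concentrations. Cytopathicity read when untreated infected controls reached complete CPE.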

The subject of series [11] is Influenza A virus. Briefly: Antiviral activity against Influenza A virus H1N1 infected in MDCK cells assessed as inhibition of virus-induced cytopathogenicity after 4 days by colorimetric formazan-based MTS assay. Format: functional, organism-based. The following applies: 96 h.
Series [12] concerns Influenza A virus. In words: Antiviral activity against Influenza A virus H3N2 infected in MDCK cells assessed as inhibition of virus-induced cytopathogenicity after 4 days by colorimetric formazan-based MTS assay. Format: functional, organism-based. Particulars: 96 h.

Consider `NC(=O)c1ncn([C@@H]2O[C@H](CO)[C@@H](O)[C@H]2O)n1` [RIBAVIRIN], for which, in series [1], the CC50 – broadly, the concentration giving 50% cytotoxicity – was over 100 µM. Also, the MCC in series [2] was over 100 µM; in series [3] it was over 250 µM; in series [6], over 250 µM. The EC50 – broadly, the concentration giving half of the maximal effect – in [4] was 29 µM; in series [5], over 250 µM; in series [7], over 250 µM; in [8] it was over 250 µM; in [9] it was over 250 µM; in [10], 7 µM. Further, the concentration giving a half-maximal response (EC50) in series [11] is 6.7 µM; in [12] it was 5.6 µM.

(Values after ChEMBL document CHEMBL2021854, “2-Aminopyrimidine based 4-aminoquinoline anti-plasmodial agents. Synthesis, biological activity, structure-activity relationship and mode of action studies” (Eur J Med Chem, 2012).)
